Measured values taken from ChEMBL document CHEMBL3232870, “Discovery of 3-(4-methanesulfonylphenoxy)-N-[1-(2-methoxy-ethoxymethyl)-1H-pyrazol-3-yl]-5-(3-methylpyridin-2-yl)-benzamide as a novel glucokinase activator (GKA) for the treatment of type 2 diabetes mellitus” (Bioorg Med Chem, 2014).

Experiments:
[1] = target: T1, Hexokinase-4 (Homo sapiens) (UniProt P35557); assay: Activity of recombinant human pancreatic glucokinase assessed as glucose half-maximal saturation concentration
T1 sequence (whole entry): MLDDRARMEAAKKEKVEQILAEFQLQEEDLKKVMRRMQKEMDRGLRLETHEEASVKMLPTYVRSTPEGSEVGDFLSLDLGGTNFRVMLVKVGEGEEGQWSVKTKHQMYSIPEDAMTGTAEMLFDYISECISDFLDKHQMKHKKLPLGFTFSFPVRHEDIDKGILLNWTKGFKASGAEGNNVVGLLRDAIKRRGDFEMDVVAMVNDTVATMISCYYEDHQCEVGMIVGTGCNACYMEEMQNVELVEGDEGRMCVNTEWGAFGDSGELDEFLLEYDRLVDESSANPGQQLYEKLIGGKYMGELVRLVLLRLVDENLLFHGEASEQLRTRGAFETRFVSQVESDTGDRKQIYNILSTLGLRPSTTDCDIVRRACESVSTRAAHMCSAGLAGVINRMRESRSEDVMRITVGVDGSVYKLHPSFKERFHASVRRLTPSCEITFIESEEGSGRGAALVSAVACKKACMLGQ
Procedure, shortened: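 Purified recombinant human pancreatic glucokinase coupled enzymatic assay, compounds in DMSO. Buffer: HEPES pH 7.4, KCl, MgCl2, DTT, ATP, NADP, G6PDH. Half-saturation glucose concentration S0.5 was reported. Values are means of three duplicate runs.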

Mus musculus = assay: Antidiabetic activity in po dosed C57BL/J6 mouse assessed as reduction of glucose AUC preincubated for 30 mins followed by glucose challenge measured after 30 to 180 mins by oral glucose tolerance test

S50 [1] [mM]	Compound	Activity (Mus musculus)
3.08	Cc1cccnc1-c1cc(Oc2ccc(S(C)(=O)=O)cc2)cc(C(=O)Nc2nc(CN3CCNCC3)cs2)c1	
1.78	Cc1cccnc1-c1cc(Oc2ccc(S(C)(=O)=O)cc2)cc(C(=O)Nc2nc(CC(=O)NC3CC3)cs2)c1	
3.44	Cc1cccnc1-c1cc(Oc2ccc(S(C)(=O)=O)cc2)cc(C(=O)Nc2nc(CN3CCN(C)CC3)cs2)c1	
3.98	Cc1cccnc1-c1cc(Oc2ccc(S(C)(=O)=O)cc2)cc(C(=O)Nc2nc(CNC(C)C)cs2)c1	
3.24	Cc1cccnc1-c1cc(Oc2ccc(S(C)(=O)=O)cc2)cc(C(=O)Nc2nc(CN3CCOCC3)cs2)c1	
4.51	CCCNCc1csc(NC(=O)c2cc(Oc3ccc(S(C)(=O)=O)cc3)cc(-c3ncccc3C)c2)n1	
3.54	Cc1cccnc1-c1cc(Oc2ccc(S(C)(=O)=O)cc2)cc(C(=O)Nc2ccn(CCN3CCOCC3)n2)c1	

Further lines, the compound ahead of its results:

Compound	S50 [1] [mM]	Activity (Mus musculus)
Cc1cccnc1-c1cc(Oc2ccc(S(C)(=O)=O)cc2)cc(C(=O)Nc2ccn(C)n2)c1	3.89	
Cc1cccnc1-c1cc(Oc2ccc(S(C)(=O)=O)cc2)cc(C(=O)Nc2nccs2)c1	2.01	
Cc1cccnc1-c1cc(Oc2ccc(S(C)(=O)=O)cc2)cc(C(=O)Nc2ncc(F)s2)c1	1.95	
COCCN(CCOC)Cc1csc(NC(=O)c2cc(Oc3ccc(S(C)(=O)=O)cc3)cc(-c3ncccc3C)c2)n1	5.43	
C#CCNCc1csc(NC(=O)c2cc(Oc3ccc(S(C)(=O)=O)cc3)cc(-c3ncccc3C)c2)n1	2.21	
COC(CNCc1csc(NC(=O)c2cc(Oc3ccc(S(C)(=O)=O)cc3)cc(-c3ncccc3C)c2)n1)OC	0.57	
CCN(CC)Cc1csc(NC(=O)c2cc(Oc3ccc(S(C)(=O)=O)cc3)cc(-c3ncccc3C)c2)n1	5.79	
COCCOCn1ccc(NC(=O)c2cc(Oc3ccc(S(C)(=O)=O)cc3)cc(-c3ncccc3C)c2)n1	2.33	Dose-dependent effect
COCC(C)NCc1csc(NC(=O)c2cc(Oc3ccc(S(C)(=O)=O)cc3)cc(-c3ncccc3C)c2)n1 (centres undefined)	2.27	
COCCN(C)Cc1csc(NC(=O)c2cc(Oc3ccc(S(C)(=O)=O)cc3)cc(-c3ncccc3C)c2)n1	4.56	
CCNC(=O)Cc1csc(NC(=O)c2cc(Oc3ccc(S(C)(=O)=O)cc3)cc(-c3ncccc3C)c2)n1	4.35	
